Assay outcomes (PubChem BioAssay)
VIM-2 inhibitor: VIM-2 metallo-beta-lactamase inhibitors, primary screen, biochemical, epi-absorbance readout, Pseudomonas aeruginosa enzyme; purified VIM-2, nitrocefin hydrolysis, epi-absorbance fluorescence; inhibition, % at 5.6 µM; 290,000 tested, 0.89% active;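 active = inhibition above the mean of all tested compounds plus 3 SD, cutoff set per screening run, cut at about 7.5% in these data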;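 also: red hydrolysis product quenches plate fluorescence so inhibitors raise well fluorescence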
ANO1 block: TMEM16A chloride channel inhibitors, primary screen, cell-based, HTS. Anoctamin-1 (Mus musculus), Q8BHY3. HEK293 TMEM16A/YFP iodide influx fluorescence, ionomycin. normalized B-score (activity score, 25-100; higher = stronger inhibition) at 10 µM. 310,000 tested, 1.2% active. AID 588511, 2011;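 active = ratio plate-corrected score three or more library SD toward inhibition, starting fluorescence score within five deviations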;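 also: score derived from kinetic fluorescence span divided by baseline fluorescence per well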
IMP-1 inh: IMP-1 metallo-beta-lactamase inhibitors, primary screen, biochemical, epi-absorbance readout, Pseudomonas aeruginosa enzyme; purified IMP-1, nitrocefin hydrolysis, epi-absorbance fluorescence; inhibition, % at 5.6 µM; 290,000 tested, 0.45% active;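 active = inhibition above the mean plus 3 SD of all compounds in the same screening run, cut at about 4.5% in these data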
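System: purified IMP-1; amount: IMP-1 0.2 nM before substrate addition; compound: single dose, 5.6 µM; times: 25 °C, 15 min preincubation, 25 min reaction; signal: Epi-absorbance via hydrolysed-nitrocefin quenching of white-plate fluorescence, 480/530 nm, EDTA stop; benchmarks: DMSO with and without IMP-1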
TMEM16A act: TMEM16A chloride channel activators or potentiators, primary screen, cell-based, HTS; Anoctamin-1 (Mus musculus), Q8BHY3; HEK293 TMEM16A/YFP-H148Q/I152L, iodide quench fluorescence; stronger effect = lower value; B-score at 10 µM; 340,000 tested, 0.3% active;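 active = fluorescence-ratio B-score plate-corrected deviation score at least 3 library SD below zero, with starting fluorescence score within 5 deviations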;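 also: channel opened by trigger with iodide after compound preincubation; score built on the fluorescence ratio of max minus min over baseline; more negative score means more quench and so TMEM16A activation or potentiation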
CHT allo act: CHT positive allosteric modulators, primary screen, cell-based, membrane potential dye, choline EC20. High affinity choline transporter 1 (Homo sapiens), Q9GZV3. CHT-expressing cells; stronger effect = higher value; LV-AA mutant CHT in HEK293 cells. B-score at 10 µM. 310,000 tested, 0.49% active. AID 488977, 2010;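 active = initial fluorescence not abnormally high and integrated response B-score, plate-corrected, over 3 SD above library mean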
Target sequence (Q9GZV3 whole entry, looked up): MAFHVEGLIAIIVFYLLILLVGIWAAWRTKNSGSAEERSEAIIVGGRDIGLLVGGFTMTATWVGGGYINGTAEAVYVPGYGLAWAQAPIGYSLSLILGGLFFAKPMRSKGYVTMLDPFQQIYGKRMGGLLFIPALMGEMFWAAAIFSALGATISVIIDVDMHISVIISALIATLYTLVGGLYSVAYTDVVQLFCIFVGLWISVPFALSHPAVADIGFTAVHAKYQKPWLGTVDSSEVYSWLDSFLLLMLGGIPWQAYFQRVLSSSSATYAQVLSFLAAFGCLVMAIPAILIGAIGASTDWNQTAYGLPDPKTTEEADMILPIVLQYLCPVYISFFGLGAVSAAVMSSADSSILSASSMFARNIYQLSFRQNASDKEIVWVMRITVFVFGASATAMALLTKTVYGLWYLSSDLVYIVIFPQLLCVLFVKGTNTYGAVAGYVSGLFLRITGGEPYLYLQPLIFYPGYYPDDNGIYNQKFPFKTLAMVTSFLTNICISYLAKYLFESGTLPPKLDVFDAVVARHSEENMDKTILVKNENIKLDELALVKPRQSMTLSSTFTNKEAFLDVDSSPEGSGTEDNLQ
CHT inh: inhibitors of human choline transporter CHT; High affinity choline transporter 1 (Homo sapiens), Q9GZV3; CHT-expressing cells, membrane potential dye, choline response; stronger effect = lower value; B-score at 10 µM; 310,000 tested, 0.86% active;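 active = B-score over 3 SD under the library average, and starting fluorescence ratio not unusually high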;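 also: choline stimulus applied at its EC90 after an EC20 pre-addition; B-score computed on integrated fluorescence ratio after choline addition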
Large screens that a line does not name were inactive; ! = not confirmed by another sample. Shown are actives, neighbours in structure and some others; about 3.4% of the full set was active somewhere.

Cn1c(=O)c(C(=O)COC(=O)c2cc(-c3ccco3)nc3ccccc23)c(N)n(CC2CC2)c1=O	CHT inh -5.5 (no result: TMEM16A act)
O=C(NNC(=O)c1ccc2ccccc2c1)c1cccc(Br)c1	none (no result: VIM-2 inhibitor, ANO1 block, IMP-1 inh, CHT allo act, CHT inh)
C[n+]1ccc(/C=C/c2ccc(Br)cc2)cc1	IMP-1 inh 8.3
COc1ccc(C(=O)Nc2ccnn2C2CCN(C(=O)c3cnsn3)CC2)cc1	none
Cn1c(SCC(=O)Nc2ccc(NC(=O)c3ccccc3)cc2)nnc1-c1ccncc1	none
COc1ccc(S(=O)(=O)N2CCCCC2)cc1NC(=O)c1ccc(Cl)nc1	none (no result: VIM-2 inhibitor, ANO1 block, IMP-1 inh, CHT allo act, CHT inh)
CCC(CC)C(=O)Oc1c(Sc2ccccc2[N+](=O)[O-])c(C)nn1C(C)(C)C	TMEM16A act -10
Cc1cc(F)ccc1S(=O)(=O)Nc1ncnc2sc3c(c12)CCC3	none
COc1ccc(C(=O)C2CCCN(C(=O)c3noc4c3CCCC4)C2)c(C)c1 (stereo unspecified)	none
CC1=C(C(=O)O)N2C(=O)C(NC(=O)c3ccc(F)cc3)C2SC1 (stereo unspecified)	none (no result: VIM-2 inhibitor, ANO1 block, IMP-1 inh, CHT allo act, CHT inh)
CCCCCN(C(=O)CCC(=O)OCC(=O)N1CCCC(C)C1)c1c(N)n(CCCC)c(=O)[nH]c1=O (stereo unspecified)	none
CC1(OC(=O)CCc2ccccc2)C(=O)C=C2C=C3CCCN3C=C2C1=O (stereo unspecified)	none (no result: VIM-2 inhibitor, IMP-1 inh)
Fc1cccc(NCCc2c[nH]c3ccccc23)n1	none
CCOC(=O)N1CCN(S(=O)(=O)c2ccc(OC)c(Cl)c2)CC1	none
Cc1ccc(-c2c3c([nH]c(=S)c2C#N)CCCC3)o1	IMP-1 inh 9.7
N#CCC(=O)Nc1ccc(C(=O)OCC(=O)NC(=O)Cc2ccccc2)cc1	none (no result: VIM-2 inhibitor, IMP-1 inh)
CCN(CC)CC(C)(C)C(=O)/C=C/c1ccc(/C=C/C(=O)C(C)(C)CN(CC)CC)cc1	none (no result: VIM-2 inhibitor, ANO1 block, IMP-1 inh, CHT allo act, CHT inh)
O=C(CCN1C(=O)/C(=C/c2ccccc2Cl)SC1=S)NN1CCOCC1	IMP-1 inh 4.5
N#Cc1c(Cl)nsc1NN	none
CCCCC(CC)CN=C(N)NC(N)=NCCCCCCN=C(N)NC(N)=NCC(CC)CCCC (stereo unspecified)	TMEM16A act -26 (no result: VIM-2 inhibitor, IMP-1 inh)
C[N+](C)(C)CCCN(Cc1ccc2c(c1)OCO2)C(=O)NC1CCCCC1	none
CC(=O)OCC1O[C@@H](O[C@@H]2C[C@H]3C(C)(C)[C@H](OC(C)=O)CC[C@]3(C)[C@H]3CC[C@]45C[C@]4(CC[C@H]5[C@@H](C)C[C@@H](O)[C@H](O)C(C)(C)O)[C@@]32C)[C@H](O)[C@@H](O)[C@@H]1O (stereo partly specified)	ANO1 block 100 (no result: TMEM16A act)
C#CCOCCOCCOCCNc1nc(N2CCN(C(=O)CCCCCCCCCCNC(=O)[C@H]([C@@H](C)CC)n3cc(CCCCCN)nn3)CC2)nc(N2CCN(C(=O)CCCCCCCCCCNC(=O)[C@@H]([C@H](C)O)n3cc(C)nn3)CC2)n1	TMEM16A act -11.7 (no result: VIM-2 inhibitor, IMP-1 inh)
COc1ccccc1CN(C)C(=O)c1ccc(S(=O)(=O)Nc2c(C)n(C)n(-c3ccccc3)c2=O)cc1	none (no result: VIM-2 inhibitor, ANO1 block, IMP-1 inh, CHT allo act, CHT inh)
CCc1ccc(C(=O)Nc2cc(C)ccc2F)s1	none
COc1cccc(-c2nnn(CC(=O)Nc3ccc(C)cc3C)n2)c1OC	ANO1 block 25
O=C(COc1ccc(S(=O)(=O)N2CCOCC2)cc1Cl)NCc1ccco1	IMP-1 inh 5.4
COCc1ccc(C(=O)N(C)C2CCCN(Cc3ccccc3F)C2)o1 (stereo unspecified)	none
Cc1ccc(N2CC(C(=O)OCC(=O)Nc3ccc(Cl)cc3)CC2=O)cc1 (stereo unspecified)	none (no result: VIM-2 inhibitor, ANO1 block, IMP-1 inh, CHT allo act, CHT inh)
CCOC(=O)N1CCN(S(=O)(=O)c2ccc(OCC(=O)OC)c(Cl)c2)CC1	IMP-1 inh 5.0
COc1ccccc1CC(=O)NC1CCCc2ccccc21 (stereo unspecified)	none
Cc1cc(=O)[nH]c(-n2[nH]c3c(c2=O)CCCC3)n1	IMP-1 inh 14
C=CC[n+]1c(-c2ccc(OC)cc2)csc1NNC(=O)Nc1ccccc1	ANO1 block 100
COc1ccc(-c2csc(Nc3cccnc3)n2)cc1OC	VIM-2 inhibitor 12
O=C(COC(=O)c1ccccn1)Nc1ccc(S(=O)(=O)N2CCOCC2)cc1	ANO1 block 25
Cc1ccsc1C(=O)OCC(=O)N1CC(C)CC(C)C1 (stereo unspecified)	none (no result: VIM-2 inhibitor, ANO1 block, IMP-1 inh, CHT allo act, CHT inh)
CCC(O)CNc1nc(SC)nc2sc3c(c12)CCN(C)C3 (stereo unspecified)	CHT allo act 7.08
NNC(=O)c1sccc1OCc1ccc(Cl)cc1Cl	ANO1 block 25
CCC(C)c1ccc(C(C)NC(=S)NC2CCCCC2)cc1 (stereo unspecified)	ANO1 block 100
CCn1ncc(Cl)c1C(=O)NC(C)c1ccccc1 (stereo unspecified)	none
Cc1cccc(C)c1NC(=S)N1CCCN(C)CC1	TMEM16A act -5.65
CN(C)c1ccc(N=Nc2ccc(S(N)(=O)=O)cc2)cc1	IMP-1 inh 9.1
N=C(N)c1ccc(/C=C/c2ccc(C(=N)N)cc2O)cc1	IMP-1 inh 5.7
COc1cccc2c1C(=O)c1c(O)c3c(c(O)c1C2=O)C[C@@](O)(C(C)=O)C[C@@H]3O[C@H]1C[C@H](N)[C@H](O)[C@H](C)O1	VIM-2 inhibitor 18.8 (no result: ANO1 block, CHT allo act, CHT inh)
Cc1c(Br)c(=O)oc2c(C)c(O)ccc12	VIM-2 inhibitor 8.4
CC(C)(C)c1ccc(S(=O)(=O)N2CCN(CC(=O)N3CC(=O)Nc4ccccc43)CC2)cc1	TMEM16A act -37.8 (no result: VIM-2 inhibitor, ANO1 block, IMP-1 inh, CHT allo act, CHT inh)
O=C(N/N=C/c1ccccc1F)c1cc2c(ccc3ccccc32)o1	IMP-1 inh 5.0
Cc1cc(C)cc(NC(=O)COC(=O)Cn2cnc3c2c(=O)n(C)c(=O)n3C)c1	none (no result: VIM-2 inhibitor, ANO1 block, IMP-1 inh, CHT allo act, CHT inh)
COc1ccc(C(=O)NCCc2cccc(Cl)c2)cc1OC1CCN(C(C)=O)CC1	none
Cc1cccn2c(=O)c3cc(C(=O)NCC4CCCO4)c(=N)n(C4CCCC4)c3nc12 (stereo unspecified)	VIM-2 inhibitor 11
Cc1cc(OCCCCOc2ccc(S(N)(=O)=O)c(C)c2)ccc1S(N)(=O)=O	none
COc1ccccc1C1CCN(Cc2cccc([N+](=O)[O-])c2)CC1	none
